Laboratory results from ChEMBL document CHEMBL4513216, “Probing the Open Global Health Chemical Diversity Library for Multistage-Active Starting Points for Next-Generation Antimalarials” (ACS Infect Dis, 2020).

Assay: Toxicity liver stage against HepG2, at 10uM
Type: cell-based
Design: test concentration 10 uM, cell line HepG2-A16-CD81EGFP
Conditions: human, HepG2-A16-CD81EGFP cells; read-out: INHIBITION
Outline: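 Uninfected HepG2-A16-CD81EGFP cells, 3 × 10^3 per well, 1536-well, plated on prespotted compound at 10 μM final, parasite-free screening media added to match infected plates; puromycin 10 μM positive, DMSO 0.5% negative; run in parallel with 48 h PbLuc assay at 37 °C, 5% CO2; viability by CellTiter-Glo luminescence, normalized to controls.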

In order of falling cytotoxicity at 10 µM:
1. Cn1cc(CN(CC2(O)CCNC2)C2CCCCC2)cn1 (configuration not stated)  17.8%
2. CCCc1nc(N(C)Cc2ccco2)c2c(n1)c(C)nn2CC  16.9%
3. COc1ccc(CCC(=O)Nc2ccncc2C)cc1  16.1%
4. COCCN(Cc1ccoc1)C(=O)c1ccc(Cl)s1  12.3%
5. CCN(CC)C(=O)CSc1nnc(CCNC(=O)OC(C)(C)C)o1  12%
6. CNS(=O)(=O)Cc1cccc(CNCc2ccsc2)c1  11.7%
7. O=C(c1ccc(Sc2ccccn2)cc1)N1CCCSCC1  11.5%
8. O=C(COC1CCCC1)N1CCCC1c1noc(C2CC2)n1 (configuration not stated)  11%
9. Cc1noc([C@@]23CCO[C@@H]2CCN(C(=O)c2cc(C)on2)C3)n1  10.9%
10. O=C(NCCO)c1sc2ncccc2c1C1CN(C2CCCC2)CCO1 (configuration not stated)  10.8%
11. CN(C)CC1CSCCCN1C(=O)c1ccc(-n2cccc2)cc1 (configuration not stated)  10%
12. O=C(C1=CCCC1)N1CCC[C@]2(C[C@@H](OCc3ccccn3)CO2)C1  9.79%
13. CC(C)(CO)CCCNC(=O)NC1(c2ccccc2F)CC1  9.08%
14. CN(C)C(=O)[C@@H]1CCO[C@@H]2CCN(c3ncccn3)C[C@@H]21  8.31%
15. O=C(c1ccc[nH]1)N1CCCn2c(nnc2Cn2cccn2)C1  8.06%
16. COc1ccccc1OC1CN(C(=O)c2ccccc2C(C)=O)C1  7.6%
17. CCn1nc(C)c(CNC(=O)NCC(C)(O)c2ccsc2)c1C (configuration not stated)  7.59%
18. O=C1CCC(=O)N1CCN1CCOC(c2ccsc2)C1 (configuration not stated)  7.55%
19. COc1cncc(N2CCN(Cc3cccn3C)CC2)n1  6.09%
20. O=C(c1cc(-c2cccs2)cs1)N1CCOCC1  5.01%
21. Cc1cc(CN2CCN(C(=O)C3(C#N)CCCCC3)CC2)on1  4.81%
22. O=C(c1ccccc1F)N1CCCC1Cn1c(=O)oc2ccccc21 (configuration not stated)  4.49%
23. CCc1n[nH]c(C2CN(CCc3cccs3)CCO2)n1 (configuration not stated)  3.83%
24. CC1=N[C@@]2(CC[C@@H]3CN(CC4CC4)C[C@@H]32)C(=O)N1CC1CC1  3.82%
25. NC(=O)NC(CC(=O)N1CCc2sccc2C1)c1cccc(Br)c1 (configuration not stated)  3.43%
26. CCCC(C)CN1CCC(n2cc(CCCO)nn2)CC1 (configuration not stated)  3.22%
27. CC(C)NC(=O)N1CCC2(CCCO2)C1 (configuration not stated)  3.14%
28. c1ccc(C(Cn2cccn2)Nc2cnccn2)cc1 (configuration not stated)  2.99%
29. COc1cccc(CNC(=O)N2CCN3CCNC(=O)C3C2)c1 (configuration not stated)  2.62%
30. CCC(C(=O)NCc1cccnc1)N(c1cccc(C)c1)S(C)(=O)=O (configuration not stated)  2.57%
31. COc1ccccc1CCNS(=O)(=O)N1CCOCC1  2.52%
32. COCC1c2c(cnn2C)CCN1Cc1ccco1 (configuration not stated)  2.32%
33. CN(CC1CC1)C(=O)CN1CCCC1c1cnn(C)c1 (configuration not stated)  2.01%
34. CCn1nnc2c1C(COCCN(C)C)CN(c1nncs1)C2 (configuration not stated)  1.52%
35. CC(C)C(NC(=O)c1ccc(Cl)cc1Cl)C(=O)Nc1ccn(C)n1 (configuration not stated)  1.5%
36. CCn1cnnc1CCNCc1c[nH]nc1-c1ccc(F)cc1  1.31%
37. N#Cc1ncn(CCS(=O)(=O)c2ccccc2)n1  1.18%
38. c1cncc(CN2CCc3c(CNc4nccs4)n[nH]c3C2)c1  1.04%
39. CCN(CCn1cccn1)Cc1nc(-c2ccccc2F)oc1C  1.04%
40. OCCN1CCC2(CC1)CC(NCc1ccccn1)c1ccccc1O2 (configuration not stated)  0.98%
41. CC(C)(O)CCc1ccc(C(=O)NCCC2CCCOC2)cc1 (configuration not stated)  0.782%
42. Cn1cncc1CNC1CC2(CCN(CC3CC3)CC2)c2ccccc21 (configuration not stated)  0.565%
43. Cn1ccc(C(=O)N2CCCC(CNS(C)(=O)=O)C2)cc1=O (configuration not stated)  0.193%
44. CC(C)c1nc(S(=O)(=O)N(C)c2ccc(F)cc2)c[nH]1  -0.131%
45. NC(=O)C1CCN(C(=O)NCc2ccccc2Cn2ccnc2)CC1  -0.302%
46. Cc1cc(NC(=O)N(CC2CCOC2)C2CC2)no1 (configuration not stated)  -0.457%
47. CCCc1nc(N2CC[C@@H](c3ccc4ccccc4c3)[C@H](O)C2)no1  -0.471%
48. CC(C)N(Cc1nc(-c2cccs2)no1)CC1CCC(=O)N1 (configuration not stated)  -0.475%
49. CCN1CCC2(CC1)C(=O)Nc1ccc(C(=O)NC)cc12  -0.697%
50. CC(C)c1ncc2c(n1)CN(Cc1ccc3c(c1)OCCO3)CC2  -0.996%
51. Cc1ccc(-c2cc(C(=O)N(C)Cc3noc4c3CCCC4)[nH]n2)s1  -1.03%
52. Cc1nc(CCNC(=O)NC(C)c2ccc3c(c2)OCCO3)cs1 (configuration not stated)  -1.18%
53. Cn1cc(Br)c(C(=O)NCCCn2cc(Cl)cn2)n1  -1.49%
54. CN(CC(=O)N1CCOC(CCc2ccccc2)C1)Cc1ccccn1 (configuration not stated)  -1.83%
55. COc1ccc(CN2CCc3ncnc(OC(C)C)c3CC2)cc1  -1.99%
56. CN(C)C1CCN(C(=O)c2ccc(Cn3ccccc3=O)o2)CC1  -2.11%
57. c1ccc(Cc2nc(CN3CCCC3Cn3cncn3)cs2)cc1 (configuration not stated)  -2.54%
58. OCC1(O)CCCN(Cc2noc(-c3ccccc3)n2)CC1 (configuration not stated)  -2.72%
59. Cc1cnn(CC2CCCN2C(=O)c2csc(-c3nnc[nH]3)n2)c1 (configuration not stated)  -2.94%
60. CC(C)CC(NC(=O)c1cc(-c2cccn2C)n[nH]1)c1ncnn1C (configuration not stated)  -3.08%
61. c1cnc(N2CCN(CCn3ccnc3-c3ccncc3)CC2)nc1  -3.25%
62. CN(CC(=O)Nc1ccncc1)C1CCCN(c2cccnn2)C1 (configuration not stated)  -3.44%
63. CC(C)c1ccc(-c2nnn(CCNS(C)(=O)=O)n2)cc1  -3.51%
64. CCC(CO)N(Cc1ccccn1)C(=O)c1cccc(C#N)c1 (configuration not stated)  -3.67%
65. Cc1ccccc1CC(C)(C)NC(=O)CCOc1cccc(C(N)=O)c1  -4.07%
66. Cc1nn(C)c(Cl)c1CNCc1cccnc1N1CCOCC1  -4.17%
67. O=C(c1c(O)cc(F)cc1F)N1CCc2cnccc21  -4.18%
68. Cc1ccc(NC2CCN(C(=O)c3c(C)noc3C)CC2)nn1  -4.35%
69. c1cncc(NCCNC2CCCNC2)c1 (configuration not stated)  -4.5%
70. Cc1ccc2c(c1)CCC2NC(=O)N1CCC(C(N)=O)CC1 (configuration not stated)  -4.83%
71. COCCC1(CO)CCCN(C(=O)c2cc(=O)[nH]c(=O)[nH]2)C1 (configuration not stated)  -5.16%
72. Cc1[nH]c2cc(C3CCCCN3C(=O)C3CC3)nn2c(=O)c1C (configuration not stated)  -5.34%
73. CCNC(=O)N[C@H]1C[C@@H](Cc2cc(CN3CCCCC3)on2)C1(C)C  -5.46%
74. CN(CC1CCCCO1)c1nc2c(cc1C(N)=O)CCC2 (configuration not stated)  -5.64%
75. CN1CCC(c2cnc(NCc3nccn3C)cn2)CC1  -5.91%
76. CCN1CCCC1CNC(=O)c1cc(COc2cccc(F)c2)[nH]n1 (configuration not stated)  -5.96%
77. c1cc2ccc(N3CCN(Cc4ccc5c(c4)OCO5)CC3)nc2[nH]1  -6.07%
78. O=C(NCCCNc1ccc(C(F)(F)F)cn1)c1ccccc1  -6.07%
79. CC(C)NC(=O)CN(C)C1CCN(c2cnc3ccccc3n2)CC1  -6.14%
80. O=C(CN1CCCCC1Cn1cncn1)NCCc1ccsc1 (configuration not stated)  -6.19%
81. CN1CCN(C(=O)[C@@H]2C[C@@H]3CCN(c4cccc(F)c4)C[C@H]3O2)CC1  -6.22%
82. CCc1cc(N2CCC(F)(F)CC2)n2nc(C)c(C)c2n1  -6.42%
83. CCc1nn(C)c(Cl)c1CN(CCOC)Cc1cnn(C)c1  -6.5%
84. Cc1ccc(C2(O)CCN(C(=O)Cn3cc(C)c(=O)[nH]c3=O)CC2)nc1  -7.22%
85. Cc1nc(C)n(CC2CCCN2CC(=O)Nc2c(C)n[nH]c2C)n1 (configuration not stated)  -7.66%
86. CC(NCc1ccccn1)c1ccc(N2CCN(C)CC2)c(F)c1 (configuration not stated)  -7.85%
87. OC1(CN2CCC(Cc3ccccc3)CC2)CCC1  -8.26%
88. CCc1nnc2n1CCN(C(=O)Cc1csc(-c3ccco3)n1)C2  -8.7%
89. CC(NC(=O)Nc1nccs1)c1cccnc1 (configuration not stated)  -8.81%
90. Cc1nc(N2CCCC2)nc2c1CCN(C(=O)CC1CC1)CC2  -9.6%
91. COc1ccc(C)cc1NC(=O)Nc1cnc(N2CCOCC2)nc1  -9.67%
92. Cc1nc[nH]c1CN1C[C@H]2CC[C@@H](C1)N(C(=O)CCNS(C)(=O)=O)C2  -10.4%
93. Cc1csc(CNC(=O)NC2CCN(c3ncccn3)CC2)n1  -10.6%
94. Cc1n[nH]c(C)c1C1COCCN1C(=O)Cc1cccc(F)c1 (configuration not stated)  -10.7%
95. CCOC(=O)CNC(=O)N1CCCC(CNC(=O)c2ccco2)C1 (configuration not stated)  -10.9%
96. Cc1noc(C2CCN(Cn3cc(Cl)cn3)CC2)n1  -11.1%
97. Cc1ccc(-c2nc(CN3CCc4c(ncn4C)C3)cs2)o1  -11.3%
98. O=c1[nH]c(C2CCOC2)nc2ccc(Cl)cc12 (configuration not stated)  -12%
99. CCOc1ncccc1CNc1nnc(C)c(C)c1C#N  -12.1%
100. N#Cc1ccc(CN2CCCN(C(=O)CCn3cncn3)CC2)cc1  -12.7%
101. O=C(c1ccc(S(=O)(=O)NCC(F)F)cc1)N1CC[C@H]2CNC[C@H]21  -14%
102. CSCCC(=O)N1CCCN(Cc2cnn(C(C)C)c2)CC1  -25.3%
103. CCc1nc(Cn2c(=O)n(C)c3ccccc32)no1  -45.1%
104. CS(=O)(=O)NCc1ncn2c1CN(Cc1cccs1)CCC2  -66.8%
105. O=C(c1cccnc1)N1C[C@@H]2OCCN(CCN3CCCC3)[C@@H]2C1  -71.2%
106. Cc1ccc(CNC(=O)c2nc3c(n2C)CCN(c2ncccn2)C3)o1  -119%
107. Nc1ccc(C(=O)N2C[C@H]3CC[C@@H](C2)N(Cc2ccccc2)C3)cn1  -121%
108. CC(C)NC(=O)c1cc2c(s1)CCN2c1ncccn1  -123%
109. CCC(Nc1nccc(C2CCCC2)n1)c1ncccc1C (configuration not stated)  -130%
110. Cc1cc(CN2C[C@@H]3CN(C(=O)c4ccsc4)CCO[C@@H]3C2)no1  -131%
111. O=C(O)[C@H]1C[C@H](C(=O)NCc2ccncc2)CN(CCC(F)(F)F)C1  -142%
112. COc1c(CNCc2cccnc2N2CCOCC2)c(C)nn1C  -151%
